One test concerns KB. The experiment in a line: Cytotoxicity against human KB cells. The format is functional, cell-based.
For test [1], the system named is K562. Briefly: Cytotoxicity against doxorubicin-resistant human K562 cells. Format: functional, cell-based.
Test [2] concerns K562. Briefly: Cytotoxicity against human K562 cells. Format: functional, cell-based.
The test system of test [3] is OCI-Ly3. The experiment in a line: Induction of IkappaB in human OCI-LY3 cells assessed as fold increase in luciferase reporter gene at 16 uM. The format is functional, cell-based.
Test [4] deals with OCI-Ly3. Briefly: Induction of IkappaB in human OCI-LY3 cells assessed as fold increase in luciferase reporter gene. The format is functional, cell-based. (In general: In a reporter assay the amount or activity of a reporter protein is the signal.)
For test [5], the system named is OCI-Ly3. The experiment in a line: Induction of IkappaB in human OCI-LY3 cells assessed as fold increase in luciferase reporter gene after 10 hrs. As to conditions: TDE = time-dependent effect. The format is functional, cell-based.
Test [6] has as its system OCI-Ly3. Briefly: Induction of IkappaB in human OCI-LY3 cells assessed as fold increase in luciferase reporter gene at 11 uM. Format: functional, cell-based.
Test [7] deals with T1, Inhibitor of nuclear factor kappa-B kinase subunit beta (Homo sapiens) (UniProt O14920).
T1 sequence (whole entry): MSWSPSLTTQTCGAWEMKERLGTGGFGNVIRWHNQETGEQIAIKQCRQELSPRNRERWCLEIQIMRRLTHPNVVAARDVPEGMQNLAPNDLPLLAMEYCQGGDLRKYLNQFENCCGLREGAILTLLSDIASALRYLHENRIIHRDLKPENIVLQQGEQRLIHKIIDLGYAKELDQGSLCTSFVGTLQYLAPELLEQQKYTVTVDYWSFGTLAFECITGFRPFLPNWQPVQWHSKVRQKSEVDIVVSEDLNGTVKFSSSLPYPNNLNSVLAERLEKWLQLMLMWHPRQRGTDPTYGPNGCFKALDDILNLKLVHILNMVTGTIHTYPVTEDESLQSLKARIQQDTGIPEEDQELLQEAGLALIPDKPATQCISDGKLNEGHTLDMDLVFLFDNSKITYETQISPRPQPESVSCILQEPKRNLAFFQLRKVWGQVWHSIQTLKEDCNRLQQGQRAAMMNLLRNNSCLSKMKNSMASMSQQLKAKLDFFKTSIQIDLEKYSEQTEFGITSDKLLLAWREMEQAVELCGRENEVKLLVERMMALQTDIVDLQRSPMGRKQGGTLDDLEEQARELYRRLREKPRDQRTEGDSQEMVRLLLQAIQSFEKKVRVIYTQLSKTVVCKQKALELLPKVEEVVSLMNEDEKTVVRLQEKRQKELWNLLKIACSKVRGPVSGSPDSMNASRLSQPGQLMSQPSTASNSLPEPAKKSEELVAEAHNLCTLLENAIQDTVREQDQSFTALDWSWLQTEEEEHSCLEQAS
The experiment in a line: Inhibition of IKK-beta in human OCI-LY10 cells assessed as decrease in renilla values at 2.5 to 10 ug/ml after 10 hrs by IkB-photinus/Renilla assay. Format: cell-based. In a few lines: (§1)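 OCI-Ly3, OCI-Ly10 and OCI-Ly19 cells stably coexpressing an IκB-Photinus fusion reporter and unmodified Renilla luciferase, in phenol red-free IMDM with 20% heparinized human plasma. Cells were exposed to compound at 37 °C, 5% CO2 for 2.5, 5 or 10 h, then pelleted, lysed and given dual luciferase substrates. Photinus/Renilla ratio and Renilla alone were normalized to the untreated control mean.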

For test [8], the target named is T1, Inhibitor of nuclear factor kappa-B kinase subunit beta (Homo sapiens). The experiment in a line: Inhibition of IKK-beta in human OCI-LY3 cells assessed as decrease in renilla values at 2.5 to 5 ug/ml after 10 hrs by IkB-photinus/Renilla assay. The format is cell-based. The following applies: 5 to 10 ug/ml, in the assay text read “at 5 to 10 ug/ml” for “at 2.5 to 5 ug/ml”. A digest of the protocol: as §1

The target is the same in test [9]. Briefly: Inhibition of IKK-beta in human OCI-LY19 cells assessed as decrease in renilla values at 10 ug/ml after 2.5 to 10 hrs by IkB-photinus/Renilla assay. The format is cell-based. A digest of the protocol: as §1
The target is the same in test [10]. The experiment in a line: Inhibition of IKK-beta in human OCI-LY19 cells assessed as decrease in renilla values at 10 ug/ml after 10 hrs by IkB-photinus/Renilla assay. Format: cell-based. In a few lines:
as §1

Broadly, the IC50 is the concentration at which inhibition is half-maximal.

Calls of active or inactive are those of the source. The rule behind the calls is not given here.

On to `O=C1C[C@@H]2/C(=C(O)\C=C\c3ccccc3)C(=O)C=C[C@@H]2O1` [CRYPTOCARYONE], for which the IC50 in the test with KB, in the test on K562 [1] and in the test with K562 [2] was 1800 nM in each case. Also, in the test with OCI-Ly3 [3], the result was Active. Also, the Activity entry in the test on OCI-Ly3 [4] was “Dose-dependent effect”; in the test on OCI-Ly3 [5] it was “tde”.
For `O=C(/C=C/C[C@@H]1CC=CC(=O)O1)CCc1ccccc1`, in the test on OCI-Ly3 [6], the outcome was Active. The Activity result in the test with OCI-Ly3 [4] is “Dose-dependent effect”; with OCI-Ly3 [5], “tde”. Further, the inhibition result in [7], in test [8] and in test [9] was “Active” throughout. Also, the inhibition result in test [10] is “inactive”.

These data come from ChEMBL document CHEMBL1781924, “Inhibitors of the NF-kappaB activation pathway from Cryptocarya rugulosa” (J Nat Prod, 2009).
